# From ChEMBL document CHEMBL1140478, “Preparation and antitubercular activities of alkylated amino alcohols and their glycosylated derivatives” (Bioorg Med Chem, 2007)
# Key:
# [1] = test system: Mycobacterium tuberculosis; assay: Antimycobacterial activity against Mycobacterium tuberculosis H37Rv by microplate alamar blue assay; assay type: functional
# In short: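 M. tuberculosis H37Rv (ATCC 27294) exposed to decreasing compound concentrations in Middlebrook 7H9 medium. Growth read by Microplate Alamar Blue Assay. MIC taken as the lowest concentration that […]. Values are means of three separate experiments. Rifampicin at 1.0 µg/mL served as internal control.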
# J774.A1 [2] = assay: Cytotoxicity against mouse […] cells at 0.05 ug/mL by MTT assay; assay type: cell-based
# In short: (§1)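 Supernatants removed, cells given supplemented RPMI plus MTT (5 mg/mL) for 4 h at 37 °C, 5% CO2. Reaction stopped with acidic isopropanol (HCl), 10 min at room temperature, OD read at 570 nm. Proliferation and cytotoxicity calculated by formulae.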
# J774.A1 [3] = assay: Cytotoxicity against mouse […] cells at 0.005 ug/mL by MTT assay; assay type: cell-based; in short: as §1
# [4] = Cell proliferation of mouse […] cells at 0.05 ug/mL by MTT assay; assay type: ADME, cell-based, J774.A1; details: J774A.1 cells, read-out: Activity; in short: as §1
# [5] = Cell proliferation of mouse […] cells at 0.5 ug/mL by MTT assay; assay type: ADME, cell-based, J774.A1; details: J774A.1 cells, read-out: Activity; in short: as §1
# J774.A1 [6] = assay: Cytotoxicity against mouse […] cells at 0.5 ug/mL by MTT assay; assay type: cell-based; in short: as §1
# [7] = Cell proliferation of mouse […] cells at 0.005 ug/mL by MTT assay; assay type: ADME, cell-based, J774.A1; details: J774A.1 cells, read-out: Activity; in short: as §1
Compound,MIC [1],Activity (J774.A1 [2]),Activity (J774.A1 [3]),viability at 0.05 ug/mL [4] [%],viability at 0.5 ug/mL [5] [%],Activity (J774.A1 [6]),viability at 0.005 ug/mL [7] [%]
CCCCCCCCCCN(CCO)C[C@H]1O[C@@H]2OC(C)(C)O[C@@H]2[C@H]2OC(C)(C)O[C@H]21,225 µM,–,–,–,–,–,–
CCCCC(CC)CNCCO (stereo unspecified),> 578 µM,–,–,–,–,–,–
CC[C@@H](CO)NCCN[C@@H](CC)CO [ETHAMBUTOL],3.25 µg/mL,–,–,–,–,–,–
CCCCCCCCCCCCCCNCCO [MYRALACT],51 µM,–,–,–,–,–,–
CCCCCCCCCCCCCCN(CCO)C[C@H]1O[C@@H]2OC(C)(C)O[C@@H]2[C@H]2OC(C)(C)O[C@H]21,12 µM,Not Active,Not Active,135,118,Not Active,113
CCCCCCCCCCNCCO,248 µM,–,–,–,–,–,–
CCCCCCCCCCCCNCCO,27 µM,8.4%,12.1%,77.6,90.9,21.3%,92.7
CCCCCCCCNCCO,578 µM,–,–,–,–,–,–
CCCCCCCCN(CCO)C[C@H]1O[C@@H]2OC(C)(C)O[C@@H]2[C@H]2OC(C)(C)O[C@H]21,241 µM,–,–,–,–,–,–
CCCCCCCCCCCCN(CCO)C[C@H]1O[C@@H]2OC(C)(C)O[C@@H]2[C@H]2OC(C)(C)O[C@H]21,6 µM,Not Active,Not Active,98.9,96.6,Not Active,98.3
CO[C@H]1/C=C/O[C@@]2(C)Oc3c(C)c(O)c4c(O)c(c(/C=N/N5CCN(C)CC5)c(O)c4c3C2=O)NC(=O)/C(C)=C\C=C\[C@H](C)[C@H](O)[C@@H](C)[C@@H](O)[C@@H](C)[C@H](OC(C)=O)[C@@H]1C [RIFAMPIN],1 µg/mL,–,–,–,–,–,–
CCCCCCCCCCC(O)CN (stereo unspecified),15 µM,Not Active,Not Active,112,96.4,31.1%,110
CCCCCCCCCCCCCCCCN(CCO)C[C@H]1O[C@@H]2OC(C)(C)O[C@@H]2[C@H]2OC(C)(C)O[C@H]21,11 µM,16.3%,10.6%,–,149,17.4%,104
NNC(=O)c1ccncc1 [ISONIAZID],0.2 µg/mL,–,–,–,–,–,–
CCCCCCCCCCC(O)CNC[C@H]1O[C@@H]2OC(C)(C)O[C@@H]2[C@H]2OC(C)(C)O[C@H]21 (stereo partly specified),28 µM,–,–,–,–,–,–
CCCCC(CC)CN(CCO)C[C@H]1O[C@@H]2OC(C)(C)O[C@@H]2[C@H]2OC(C)(C)O[C@H]21 (stereo partly specified),> 240 µM,–,–,–,–,–,–
CCCCCCCCCCCCCCCCNCCO,46 µM,–,–,–,–,–,–
